Source: ChEMBL document CHEMBL1177763, “Synthesis and biological activity of glycosyl-1H-1,2,3-triazoles” (Bioorg Med Chem Lett, 2010)
Calls of active or inactive are those of the source. The rule behind the calls is not given here.

What was measured:
[1] = system: Talaromyces flavus; test: Inhibition of Talaromyces flavus CCF 2686 beta-N-acetylglucosaminidase at 2 mM
[2] = system: Penicillium pittii; test: Inhibition of Penicillium pittii CCF 2277 beta-N-acetylglucosaminidase at 2 mM
[3] = molecular target: T1, Early activation antigen CD69 (Homo sapiens, UniProt Q07108); test: Binding affinity to rhodamine-labeled human CD69 receptor after 2 hrs by fluorescence assay
T1 sequence (Q07108 whole entry): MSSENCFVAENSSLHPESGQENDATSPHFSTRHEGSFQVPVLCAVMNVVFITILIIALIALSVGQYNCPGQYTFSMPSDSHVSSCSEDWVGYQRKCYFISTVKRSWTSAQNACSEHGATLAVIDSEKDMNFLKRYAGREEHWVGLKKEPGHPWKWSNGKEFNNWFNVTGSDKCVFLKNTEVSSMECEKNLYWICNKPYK
Summary of the method: (§1)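 Competitive displacement assay: the compound's ability to displace a high-affinity receptor ligand was measured on rat NKR-P1A and human CD69 activating receptors. Affinity was expressed relative to free N-acetyl-D-glucosamine as the reference ligand.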

[4] = system: Aspergillus oryzae; test: Inhibition of Aspergillus oryzae CCF 1066 beta-N-acetylglucosaminidase at 2 mM
[5] = system: Penicillium oxalicum; test: Inhibition of Penicillium oxalicum CCF 1959 beta-N-acetylglucosaminidase at 2 mM
[6] = molecular target: T2, Killer cell lectin-like receptor subfamily B member 1A (Rattus norvegicus, UniProt P27471); test: Binding affinity to fluorescein-labeled rat NKR-P1A after 2 hrs by fluorescence assay; summary of the method: as §1
T2 sequence (P27471 whole entry): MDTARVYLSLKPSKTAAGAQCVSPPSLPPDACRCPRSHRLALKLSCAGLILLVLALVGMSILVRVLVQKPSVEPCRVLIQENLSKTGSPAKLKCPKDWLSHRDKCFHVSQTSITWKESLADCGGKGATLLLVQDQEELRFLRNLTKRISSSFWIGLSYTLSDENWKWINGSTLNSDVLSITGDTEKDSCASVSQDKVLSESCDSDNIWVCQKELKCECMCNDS

[7] = molecular target: Alpha-galactosidase (Coffea arabica) (UniProt Q42656); test: Inhibition of green coffee bean alpha-galactosidase at 1 mM
[8] = system: Saccharomyces cerevisiae; test: Inhibition of yeast alpha-glucosidase at 1 mM
[9] = molecular target: T3, Beta-galactosidase (Aspergillus oryzae) (UniProt Q2U7N3); test: Inhibition of Aspergillus oryzae beta-galactosidase at 1 mM
T3 sequence (whole entry): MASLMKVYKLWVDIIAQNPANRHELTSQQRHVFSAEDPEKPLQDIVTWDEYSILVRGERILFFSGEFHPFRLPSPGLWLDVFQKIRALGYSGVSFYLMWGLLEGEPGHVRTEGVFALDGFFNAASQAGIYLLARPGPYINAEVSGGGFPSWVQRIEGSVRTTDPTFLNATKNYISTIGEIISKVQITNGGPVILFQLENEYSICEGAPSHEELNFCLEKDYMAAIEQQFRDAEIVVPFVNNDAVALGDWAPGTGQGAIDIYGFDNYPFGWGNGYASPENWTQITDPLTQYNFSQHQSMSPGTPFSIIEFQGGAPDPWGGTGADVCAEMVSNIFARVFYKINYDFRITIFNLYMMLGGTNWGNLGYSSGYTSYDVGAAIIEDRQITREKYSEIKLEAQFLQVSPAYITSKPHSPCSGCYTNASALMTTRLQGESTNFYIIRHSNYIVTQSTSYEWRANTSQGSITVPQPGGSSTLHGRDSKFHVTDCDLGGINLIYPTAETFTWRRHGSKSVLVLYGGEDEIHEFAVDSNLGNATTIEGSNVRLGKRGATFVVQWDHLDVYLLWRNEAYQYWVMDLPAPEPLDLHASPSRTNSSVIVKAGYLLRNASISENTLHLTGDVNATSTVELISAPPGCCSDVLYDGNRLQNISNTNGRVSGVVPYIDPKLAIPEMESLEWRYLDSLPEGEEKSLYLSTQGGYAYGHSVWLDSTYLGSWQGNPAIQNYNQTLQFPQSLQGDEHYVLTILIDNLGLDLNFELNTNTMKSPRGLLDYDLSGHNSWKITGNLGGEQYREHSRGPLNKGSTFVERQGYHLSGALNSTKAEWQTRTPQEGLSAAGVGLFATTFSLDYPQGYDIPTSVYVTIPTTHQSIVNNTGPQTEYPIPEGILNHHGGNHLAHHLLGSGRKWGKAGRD

[10] = molecular target: Beta-galactosidase (Escherichia coli) (UniProt Q8VNN2); test: Inhibition of Escherichia coli beta-galactosidase at 1 mM
[11] = system: Prunus dulcis; test: Inhibition of sweet almond beta-glucosidase at 1 mM
[12] = molecular target: Beta-galactosidase (Escherichia coli, UniProt Q8VNN2); test: Inhibition of Escherichia coli beta-galactosidase
Chain of Beta-galactosidase (Q8VNN2 whole entry): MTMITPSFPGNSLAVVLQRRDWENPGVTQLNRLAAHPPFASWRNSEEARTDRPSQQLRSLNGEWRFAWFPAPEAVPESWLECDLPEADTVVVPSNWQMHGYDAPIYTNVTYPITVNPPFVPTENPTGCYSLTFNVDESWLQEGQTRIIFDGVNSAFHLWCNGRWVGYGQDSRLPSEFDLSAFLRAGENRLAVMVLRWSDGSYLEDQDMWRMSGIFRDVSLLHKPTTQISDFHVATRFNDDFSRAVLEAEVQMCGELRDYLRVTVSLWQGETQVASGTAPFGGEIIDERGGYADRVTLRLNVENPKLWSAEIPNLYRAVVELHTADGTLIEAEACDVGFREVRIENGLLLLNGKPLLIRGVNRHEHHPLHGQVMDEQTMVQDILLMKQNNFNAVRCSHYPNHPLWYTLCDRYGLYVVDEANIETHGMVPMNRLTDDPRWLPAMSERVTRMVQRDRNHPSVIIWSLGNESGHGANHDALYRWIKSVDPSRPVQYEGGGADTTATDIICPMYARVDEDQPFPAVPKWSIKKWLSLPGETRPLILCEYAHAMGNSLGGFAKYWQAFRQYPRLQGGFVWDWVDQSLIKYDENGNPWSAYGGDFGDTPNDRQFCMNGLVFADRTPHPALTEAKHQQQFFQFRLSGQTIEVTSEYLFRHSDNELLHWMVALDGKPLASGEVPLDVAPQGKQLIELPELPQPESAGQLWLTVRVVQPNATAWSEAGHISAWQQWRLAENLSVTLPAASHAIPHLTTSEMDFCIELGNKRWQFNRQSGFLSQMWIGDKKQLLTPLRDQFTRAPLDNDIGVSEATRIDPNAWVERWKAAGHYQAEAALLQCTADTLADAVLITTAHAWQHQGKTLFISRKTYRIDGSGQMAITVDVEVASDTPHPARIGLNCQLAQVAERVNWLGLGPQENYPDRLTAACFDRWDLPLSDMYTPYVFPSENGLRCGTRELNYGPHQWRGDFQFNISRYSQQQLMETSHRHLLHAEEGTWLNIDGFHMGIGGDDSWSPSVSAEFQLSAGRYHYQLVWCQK

Chain of Beta-galactosidase (Escherichia coli) (Q8VNN2 whole entry, looked up): as the sequence (Q8VNN2 whole entry) above
Chain of Alpha-galactosidase (Coffea arabica) (Q42656 16-378 limits assumed): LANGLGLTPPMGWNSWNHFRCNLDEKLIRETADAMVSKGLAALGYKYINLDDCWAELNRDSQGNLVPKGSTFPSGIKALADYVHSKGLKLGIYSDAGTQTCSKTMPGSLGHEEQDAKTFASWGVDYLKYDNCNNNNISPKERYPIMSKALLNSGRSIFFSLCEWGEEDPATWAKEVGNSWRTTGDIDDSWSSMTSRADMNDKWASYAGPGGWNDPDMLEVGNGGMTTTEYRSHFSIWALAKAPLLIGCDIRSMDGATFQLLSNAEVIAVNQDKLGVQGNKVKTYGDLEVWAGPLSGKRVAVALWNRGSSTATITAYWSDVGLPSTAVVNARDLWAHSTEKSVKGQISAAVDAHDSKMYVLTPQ

Structure (SMILES): CC(=O)N[C@@H]1[C@@H](O)[C@H](O)[C@@H](CO)O[C@H]1n1ccnn1
- inhibition [1]: inactive
- inhibition [2]: inactive
- IC50 [3]: 3.98 µM
- inhibition [4]: inactive
- inhibition [5]: inactive
- IC50 [6]: 0.0631 µM

Structure (SMILES): OC[C@H]1O[C@H](n2ccnn2)[C@H](O)[C@@H](O)[C@H]1O
- inhibition [7]: inactive

Structure (SMILES): OC[C@H]1O[C@H](n2ccnn2)[C@H](O)[C@@H](O)[C@@H]1O
- inhibition [8]: inactive

Structure (SMILES): OC[C@H]1O[C@@H](n2ccnn2)[C@H](O)[C@@H](O)[C@H]1O
- inhibition [9]: inactive
- inhibition [10]: inactive

Structure (SMILES): OC[C@H]1O[C@@H](n2ccnn2)[C@H](O)[C@@H](O)[C@@H]1O
- inhibition [11]: inactive

Structure (SMILES): OC[C@H]1O[C@@H](n2cc(-c3ccccc3)nn2)[C@H](O)[C@@H](O)[C@@H]1O
- Ki [12]: 330 µM

Structure (SMILES): CC(=O)N[C@@H]1[C@@H](O)[C@H](O)[C@@H](CO)O[C@H]1O [N-ACETYLGLUCOSAMINE]
- IC50 [3]: 126 µM
- IC50 [6]: 2 µM
